From ChEMBL document CHEMBL1127066, “Discovery and structure-activity relationship of a series of 1-carba-1-dethiacephems exhibiting activity against methicillin-resistant Staphylococcus aureus” (J Med Chem, 1993)

What was measured:
[1] = Maximum concentration determined in monkeys dosed intravenously with 30 mg/kg; type: ADME, organism-based; set-up: dose 30 mg/kg, route intravenous; details: simiiformes, in vivo, iv
How it was run: (§1)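 Male rhesus monkeys (n = 4) received 30 mg/kg iv in 0.9% saline. Cephalic-vein plasma was sampled over 8 h, and 0–24 h cumulative urine was collected in metabolism cages into 0.1 M sodium citrate, pH 6.5. Antibacterial activity was quantified by agar well diffusion bioassay against plasma- or citrate-based standard curves. Half-life was 0.693/β from the terminal phase, and urinary recovery was % of administered dose.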

[2] = Maximum concentration determined in rats dosed intravenously with 20 mg/kg; type: ADME, organism-based; set-up: dose 20 mg/kg, route intravenous; details: rat, in vivo, iv
How it was run: (§2)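 Male Sprague–Dawley rats (n = 4) were given 20 mg/kg iv in 0.9% saline through a jugular cannula, with serial plasma samples and cumulative urine collected over 6 h. Urine was collected into 0.1 M citrate, pH 6.5, and samples were stored at -70 °C. Drug was measured by agar well diffusion bioassay (E. coli ATCC4157 or M. luteus ATCC9241) against spiked standard curves. Half-life was 0.693/β from the terminal slope, and urinary recovery was % of dose.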

Homo sapiens [3] = organism: Homo sapiens; test: (§3) In vitro plasma protein binding was evaluated by using Human plasma at 20 ug/mL; type: ADME
How it was run: (§4)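 Binding was measured by ultrafiltration (Centrifree micropartition) in pooled plasma (ICR mouse, Sprague–Dawley rat, rhesus monkey or human) at a drug concentration of 20 μg/mL.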

Rhesus monkey = test: In vitro plasma protein binding was evaluated by using rhesus monkey at 20 ug/mL; type: ADME, Macaca mulatta; how it was run: as §4
Mus musculus = organism: Mus musculus; test: In vitro plasma protein binding was evaluated using ICR mouse at 20 ug/mL; type: ADME; how it was run: as §4
[4] = Percent urinary recovery (as total antibacterial activity) in monkeys dosed intravenously with 30 mg/kg; type: ADME, organism-based, Urine; set-up: dose 30 mg/kg, route intravenous; details: simiiformes, in vivo, iv; how it was run: as §1
Rattus norvegicus [5] = test: Percent urinary recovery (as total antibacterial activity) in rats dosed intravenously with 20 mg/kg; type: ADME, organism-based, Urine; set-up: dose 20 mg/kg, route intravenous; details: in vivo, iv; how it was run: as §2
[6] = Half-life determined in monkeys dosed intravenously with 30 mg/kg; type: ADME, organism-based; set-up: dose 30 mg/kg, route intravenous; details: simiiformes, in vivo, iv; how it was run: as §1
[7] = Half-life determined in rats dosed intravenously with 20 mg/kg; type: ADME, organism-based; set-up: dose 20 mg/kg, route intravenous; details: rat, in vivo, iv; how it was run: as §2
Escherichia coli = test: In vitro evaluation of antimicrobial activity against Escherichia coli EC14 strain; type: functional
Enterobacter cloacae = test: In vitro evaluation of antimicrobial activity against Enterobacter cloacae EB5 strain; type: functional
Haemophilus influenzae = test: In vitro antimicrobial activity against Haemophilus influenzae C.L. strain; type: functional
Klebsiella = test: In vitro antimicrobial activity against Klebsiella X26 strain; type: functional
Staphylococcus aureus [8] = test: In vitro evaluation of antimicrobial activity against 31 strains of heteroresistant Staphylococcus aureus in trypticase soy broth with 4% sodium chloride; type: functional
Staphylococcus aureus [9] = test: In vitro evaluation of antimicrobial activity against heteroresistant Staphylococcus aureus ST 430 strain in trypticase soy broth; type: functional
Staphylococcus aureus [10] = test: In vitro evaluation of antimicrobial activity against heteroresistant Staphylococcus aureus ST 430 strain in trypticase soy broth with 4% sodium chloride; type: functional
Pseudomonas aeruginosa [11] = test: Antimicrobial activity against Pseudomonas PS18 strain; type: functional
Pseudomonas aeruginosa [12] = test: In vitro antimicrobial activity against Pseudomonas X239 strain; type: functional
[13] = system: Staphylococcus epidermidis; test: In vitro antimicrobial activity against Staphylococcus epidermidis 222 strain; type: functional
[14] = system: Staphylococcus epidermidis; test: In vitro antimicrobial activity against Staphylococcus epidermidis 270 strain; type: functional
Staphylococcus aureus [15] = test: In vitro antimicrobial activity against Staphylococcus aureus S13E strain; type: functional
Staphylococcus aureus [16] = test: In vitro antimicrobial activity against Staphylococcus aureus X400 strain; type: functional
Streptococcus pneumoniae = test: In vitro antimicrobial activity against Streptococcus pneumoniae PARK strain; type: functional
Rattus norvegicus [17] = organism: Rattus norvegicus; test: (§5) In vitro plasma protein binding was evaluated using Sprauge-Dawley rat at 20 ug/mL; type: ADME; how it was run: as §4
Staphylococcus aureus [18] = test: In vitro antimicrobial activity against Staphylococcus aureus X1.1 strain; type: functional
Homo sapiens [19] = organism: Homo sapiens; test: as §3; type: functional; how it was run: as §4
Rattus norvegicus [20] = organism: Rattus norvegicus; test: as §5; type: functional; how it was run: as §4

Work on `Nc1nc(/C(=N\OCCF)C(=O)N[C@@H]2C(=O)N3C(C(=O)[O-])=C(Sc4nc5cnccc5s4)CC[C@H]23)cs1.[Na+]` yielded a Cmax [1] of 343 µg/mL, a Cmax [2] of 56.7 µg/mL and a Bound (Homo sapiens [3]) of 96.6%. For the same compound, the Bound (Rhesus monkey) was 98.5%, the Bound (Mus musculus) was 88.5% and the Recovery [4] was 46.8%. For the same compound, the Recovery (Rattus norvegicus [5]) was 37.2%, the half-life [6] was 58.4 min and the half-life [7] was 35.1 min. The MIC (Escherichia coli) was 0.06 µg/mL, the MIC (Enterobacter cloacae) was 1 µg/mL and the MIC (Haemophilus influenzae) was 0.03 µg/mL. It also gave an MIC (Klebsiella) of 0.03 µg/mL, an MIC (Staphylococcus aureus [8]) of 2.6 µg/mL and an MIC (Staphylococcus aureus [9]) of 0.5 µg/mL. It also gave an MIC (Staphylococcus aureus [10]) of 1 µg/mL, an MIC (Pseudomonas aeruginosa [11]) of 32 µg/mL and an MIC (Pseudomonas aeruginosa [12]) of 32 µg/mL. For the same compound, the MIC [13] was 0.5 µg/mL, the MIC [14] was 2 µg/mL and the MIC (Staphylococcus aureus [15]) was 0.5 µg/mL. For the same compound, the MIC (Staphylococcus aureus [16]) was 4 µg/mL, the MIC (Streptococcus pneumoniae) was < 0.008 µg/mL and the Bound (Rattus norvegicus [17]) was 95%. The MIC (Staphylococcus aureus [18]) was 0.125 µg/mL.

With `Nc1nc(/C(=N\OCCF)C(=O)N[C@@H]2C(=O)N3C(C(=O)[O-])=C(Sc4nncs4)CC[C@H]23)cs1.[Na+]` the Bound (Homo sapiens [3]) was 36%, the Bound (Rhesus monkey) was 49.1% and the Bound (Mus musculus) was 36.2%. For the same compound, the MIC (Escherichia coli) was 0.03 µg/mL, the MIC (Enterobacter cloacae) was 0.5 µg/mL and the MIC (Haemophilus influenzae) was 0.015 µg/mL. The MIC (Klebsiella) was 0.015 µg/mL, the MIC (Pseudomonas aeruginosa [11]) was 32 µg/mL and the MIC (Pseudomonas aeruginosa [12]) was > 128 µg/mL. For the same compound, the MIC [13] was 0.5 µg/mL, the MIC [14] was 0.06 µg/mL and the MIC (Staphylococcus aureus [15]) was 16 µg/mL. The MIC (Staphylococcus aureus [16]) was 64 µg/mL, the MIC (Streptococcus pneumoniae) was < 0.008 µg/mL and the Bound (Rattus norvegicus [17]) was 63.1%. The MIC (Staphylococcus aureus [18]) was 0.125 µg/mL.

Compound `CO/N=C(\C(=O)N[C@@H]1C(=O)N2C(C(=O)O)=C(CSc3nc(=O)c(O)nn3C)CS[C@H]12)c1csc(N)n1` [CEFTRIAXONE] has a Bound (Homo sapiens [19]) of 94% and a Bound (Rattus norvegicus [20]) of 88.5%.
